Data taken from ChEMBL document CHEMBL1135925, “Exploration of the pharmacophore of 3-alkyl-5-arylimidazolidinediones as new CB(1) cannabinoid receptor ligands and potential antagonists: synthesis, lipophilicity, affinity, and molecular modeling” (J Med Chem, 2002).

Legend:
[1] = Lipophilicity (calculated by CLIP)
[2] = Capacity factor (log Kw) was measured; type: ADME; settings: RP-HPLC, methanol/phosphate buffer pH 7.4, extrapolated to 0% methanol
How it was run: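 RP-HPLC on a C18 column (250 mm × 4.6 mm, 5 μm particles), UV detection at 250 nm. Four mobile phases of methanol/0.1 M phosphate buffer pH 7.4 (90:10, 80:20, 75:25, 70:30 v/v). k' = (tr − t0)/t0, with t0 the column dead time. Calibrated against reference solutes of known log P (0.64–3.30), and log kw indices correlated with log P.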

[3] = target: Cannabinoid receptor 1 (Homo sapiens) (UniProt P21554); assay: Percent displacement of [3H]-SR-141716A, by compound at 10 uM, in transfected CHO cells expressing the human cannabinoid receptor 1.; type: cell-based
How it was run: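 Membranes (60 μg) from CHO cells expressing human CB1, cultured in Ham F12 with 10% FCS and G418. Test compound screened at 10 μM against 1 nM [3H]-SR-141716A, 1 h at 30 °C, in 50 mM Tris-HCl pH 7.4 with 3 mM MgCl2, 1 mM EDTA and 0.1% BSA. Nonspecific binding defined with 10 μM WIN-55,212-2 or CP-55,940. PEI-treated GF/C filtration, scintillation counting, triplicates, n = 3–5.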

Sequence of Cannabinoid receptor 1 (Homo sapiens) (P21554 whole entry): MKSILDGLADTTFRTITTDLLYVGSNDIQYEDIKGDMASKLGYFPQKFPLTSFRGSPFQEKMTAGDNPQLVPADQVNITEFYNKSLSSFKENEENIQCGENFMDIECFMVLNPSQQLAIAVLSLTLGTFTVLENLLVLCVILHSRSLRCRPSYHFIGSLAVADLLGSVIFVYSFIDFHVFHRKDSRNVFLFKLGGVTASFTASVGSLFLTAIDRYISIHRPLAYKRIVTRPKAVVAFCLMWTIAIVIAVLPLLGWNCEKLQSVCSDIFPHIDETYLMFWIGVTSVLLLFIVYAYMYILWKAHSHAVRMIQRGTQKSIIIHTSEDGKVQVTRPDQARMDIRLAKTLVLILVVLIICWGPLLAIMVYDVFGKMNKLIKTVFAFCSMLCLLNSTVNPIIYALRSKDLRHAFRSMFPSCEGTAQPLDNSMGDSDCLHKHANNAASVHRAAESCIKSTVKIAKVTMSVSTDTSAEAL

Row | CLIP [1] | Log Kw [2] | Displacement [3] | SMILES
1 | 5.81 |  |  | CCCCCCN1C(=O)NC(c2ccc(OC)cc2)(c2ccc(OC)cc2)C1=O
2 | 7.45 | 6.65 |  | CCCCCCCN1C(=O)NC(c2ccc(Br)cc2)(c2ccc(Br)cc2)C1=O
3 | 6.87 | 6.14 |  | CCCCCCN1C(=O)NC(c2ccc(Br)cc2)(c2ccc(Br)cc2)C1=O
4 | 5.81 |  |  | CCCCCCN1C(=O)NC(c2ccc(F)cc2)(c2ccc(F)cc2)C1=O
5 | 4.26 | 3.46 |  | CCCCN1C(=O)NC(c2ccccc2)(c2ccccc2)C1=O
6 | 6.42 |  |  | CCCCCCCN1C(=O)NC(c2ccc(F)cc2)(c2ccc(F)cc2)C1=O
7 | 2.8 |  | 44.3% | O=C1NC(Cc2c[nH]c3ccccc23)C(=O)N1CCCc1ccccc1 (stereo unspecified)
8 | 5.37 | 4.32 |  | CCCCCCN1C(=O)NC(c2ccccc2)(c2ccccc2)C1=O
9 | 7.99 |  |  | CCCCCCCCN1C(=O)NC(c2ccc(Br)cc2)(c2ccc(Br)cc2)C1=O
10 | 6.5 |  |  | CCCCCCCCN1C(=O)NC(c2ccccc2)(c2ccccc2)C1=O
11 | 3.21 | 3.17 | 28.8% | CCCCCCN1C(=O)NC(Cc2c[nH]c3ccccc23)C1=O (stereo unspecified)
12 | 2.16 |  |  | O=C1NC(c2ccccc2)(c2ccccc2)C(=O)N1CCN1CCOCC1
13 | 4.11 |  |  | O=C1NC(c2ccccc2)(c2ccccc2)C(=O)N1Cc1ccccc1
14 | 2.21 | 2.35 | < 5% | CCCCN1C(=O)NC(Cc2c[nH]c3ccccc23)C1=O (stereo unspecified)
15 | 7.04 |  |  | CCCCCCCN1C(=O)NC(c2ccc(C)cc2)(c2ccc(C)cc2)C1=O
16 | 6.94 |  |  | CCCCCCCCN1C(=O)NC(c2ccc(F)cc2)(c2ccc(F)cc2)C1=O
17 | 3.76 |  |  | O=C1NC(c2ccc(Br)cc2)(c2ccc(Br)cc2)C(=O)N1CCCO
18 | 2.92 | 3.08 | 59.8% | O=C1NC(Cc2c[nH]c3ccccc23)C(=O)N1Cc1cccc2ccccc12 (stereo unspecified)
19 | 6.48 |  |  | CCCCCCN1C(=O)NC(c2ccc(C)cc2)(c2ccc(C)cc2)C1=O
20 | 3.83 | 4.11 |  | O=C1NC(c2ccccc2)(c2ccccc2)C(=O)N1CCN1CCCCC1
21 | 3.84 | 2.93 |  | CCCN1C(=O)NC(c2ccccc2)(c2ccccc2)C1=O
22 | 2.81 |  |  | O=C1NC(c2ccc(F)cc2)(c2ccc(F)cc2)C(=O)N1CCN1CCOCC1
23 | 2.89 |  | < 5% | CC(C)N1C(=O)NC(c2ccccc2)(c2ccccc2)C1=O
24 | 2.83 | 3 |  | CN(C)CCN1C(=O)NC(c2ccccc2)(c2ccccc2)C1=O
25 | 2.31 |  | 64% | O=C1NC(Cc2c[nH]c3ccccc23)C(=O)N1CCc1ccccc1 (stereo unspecified)
26 | 2.73 |  |  | COc1ccc(C2(c3ccc(OC)cc3)NC(=O)N(CCN3CCOCC3)C2=O)cc1
27 | 4.8 |  |  | CCCCCN1C(=O)NC(c2ccccc2)(c2ccccc2)C1=O
28 | 3.49 |  |  | Cc1ccc(C2(c3ccc(C)cc3)NC(=O)N(CCN3CCOCC3)C2=O)cc1

Row | SMILES | CLIP [1] | Log Kw [2] | Displacement [3]
29 | O=C1NC(c2ccc(Br)cc2)(c2ccc(Br)cc2)C(=O)N1CCN1CCOCC1 | 3.86 | 4.5 | 
